From ChEMBL document CHEMBL3352044, “Synthesis and structure-activity relationship studies of N-benzyl-2-phenylpyrimidin-4-amine derivatives as potent USP1/UAF1 deubiquitinase inhibitors with anticancer activity against nonsmall cell lung cancer” (J Med Chem, 2014) come the findings set out here.

Series [1] has as its target Ubiquitin carboxyl-terminal hydrolase 1/WD repeat-containing protein 48 (Homo sapiens, UniProt O94782). Kind of series: Inhibition of human USP1/UAF1 using ubiquitin-rhodamine110 substrate by fluorescence assay.
The test system of the next series is Liver microsome. Description: Half life in rat liver microsomes in presence of NADPH. It is filed as ADME. The procedure, abridged:
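Rat liver microsomes with NADPH; half-life in minutes.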

Sequence of Ubiquitin carboxyl-terminal hydrolase 1/WD repeat-containing protein 48 (O94782 whole entry): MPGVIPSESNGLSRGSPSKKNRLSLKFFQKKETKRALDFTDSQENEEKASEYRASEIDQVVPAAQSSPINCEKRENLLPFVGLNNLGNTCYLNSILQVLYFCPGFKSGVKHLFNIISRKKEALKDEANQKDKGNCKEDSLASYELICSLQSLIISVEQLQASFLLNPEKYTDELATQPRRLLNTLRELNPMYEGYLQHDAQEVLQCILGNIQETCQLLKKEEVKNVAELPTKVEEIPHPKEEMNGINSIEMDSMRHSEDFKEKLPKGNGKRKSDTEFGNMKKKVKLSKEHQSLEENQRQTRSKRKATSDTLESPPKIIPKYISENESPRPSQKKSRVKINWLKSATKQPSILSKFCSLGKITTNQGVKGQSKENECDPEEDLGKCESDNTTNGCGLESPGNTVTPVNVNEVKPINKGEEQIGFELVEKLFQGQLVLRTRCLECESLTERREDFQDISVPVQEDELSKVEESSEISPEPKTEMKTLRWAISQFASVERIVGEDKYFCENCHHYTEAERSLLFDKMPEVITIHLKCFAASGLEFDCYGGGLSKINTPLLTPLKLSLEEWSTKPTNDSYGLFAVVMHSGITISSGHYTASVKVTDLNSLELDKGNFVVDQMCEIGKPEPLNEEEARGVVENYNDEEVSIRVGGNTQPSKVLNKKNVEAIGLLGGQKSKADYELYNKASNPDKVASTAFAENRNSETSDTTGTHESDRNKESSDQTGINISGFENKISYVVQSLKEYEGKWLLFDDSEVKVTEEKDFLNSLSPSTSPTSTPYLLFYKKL
Sequence of Ubiquitin carboxyl-terminal hydrolase 1/WD repeat-containing protein 48 (Q8TAF3 whole entry, further chain): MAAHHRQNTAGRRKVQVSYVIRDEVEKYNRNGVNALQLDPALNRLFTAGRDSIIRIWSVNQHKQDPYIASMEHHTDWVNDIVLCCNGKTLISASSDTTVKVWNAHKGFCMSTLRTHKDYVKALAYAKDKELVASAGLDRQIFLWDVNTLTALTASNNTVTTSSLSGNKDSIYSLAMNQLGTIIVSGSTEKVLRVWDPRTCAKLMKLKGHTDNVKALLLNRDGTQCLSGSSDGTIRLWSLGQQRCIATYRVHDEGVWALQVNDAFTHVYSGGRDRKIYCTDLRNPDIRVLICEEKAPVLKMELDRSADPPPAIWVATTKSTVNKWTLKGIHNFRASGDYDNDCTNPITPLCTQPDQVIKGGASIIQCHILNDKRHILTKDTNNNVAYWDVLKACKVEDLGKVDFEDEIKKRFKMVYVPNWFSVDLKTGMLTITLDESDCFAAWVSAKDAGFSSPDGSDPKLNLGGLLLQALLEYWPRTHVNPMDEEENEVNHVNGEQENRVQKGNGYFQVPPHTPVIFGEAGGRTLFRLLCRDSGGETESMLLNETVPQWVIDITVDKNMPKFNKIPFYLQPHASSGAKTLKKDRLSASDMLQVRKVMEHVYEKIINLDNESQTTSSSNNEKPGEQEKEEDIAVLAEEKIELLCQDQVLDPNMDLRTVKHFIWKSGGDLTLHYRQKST

What is called IC50 is the concentration that gives 50% inhibition. High values mean a need for much substance, low ones inhibition by little substance. Molecule `CC(C)c1ccccc1-c1nc2c(c(NCc3ccc(-c4cccnc4)cc3)n1)CCC2` displayed an IC50 in series [1] of 160 nM. This counts as sub-micromolar.

Molecule `Brc1ccccc1-c1nc(NCc2ccc(-c3cccnc3)cc2)c2ccccc2n1` displayed a 50% inhibitory concentration (IC50) in series [1] of 1600 nM. This IC50 is about 10-fold higher than that of the molecule before.

`Cc1ccc(-c2ccc(CNc3nc(-c4ccccc4C(C)C)ncc3C)cc2)cn1` gave an IC50 in series [1] of 50 nM. Consider `Cc1cc(NCc2ccc(-c3cccnc3)cc2)nc(-c2ccccc2C(C)C)n1`, for which the IC50 in series [1] stood at 210 nM. As to `CC(=O)c1ccccc1-c1ncc(C)c(NCc2ccc(-c3cccnc3)cc2)n1`, the IC50 in series [1] was 8700 nM. As to `FC(F)(F)c1ccccc1-c1nc(NCc2ccc3c(c2)OCO3)c2ccccc2n1`, in series [1], the IC50 was determined as 8400 nM. Still for that read-out and setting: next, `FC(F)(F)c1cc(-c2ccc(CNc3nc(-c4ccccc4C(F)(F)F)nc4ccccc34)cc2)ccn1`: 4900 nM; `Cc1cccc(CNc2nc(-c3ccccc3C(C)C)ncc2C)c1`: 130 nM. Turning to `Cc1cnc(-c2ccccc2C(C)C)nc1NCc1ccc(-c2cccnc2)cc1`, the t1/2 with Liver microsome was found to be 5.8 min. Also, in series [1], the IC50 stood at 70 nM.

Molecule `N#Cc1ccc(CNc2nc(-c3ccccc3C(F)(F)F)nc3ccccc23)cc1` displayed an IC50 in series [1] of 5700 nM. Molecule `CC(C)c1ccccc1-c1nc(NCc2ccc(-c3cccnc3)cc2)c2cccn2n1` came in with an IC50 in series [1] of 260 nM. In series [1], `CC(C)c1ccccc1-c1nc2c(c(NCc3ccc(-c4cccnc4)cc3)n1)CNC2` gave an IC50 of 2900 nM. `COc1ccccc1-c1nc(NCc2ccc(-c3cccnc3)cc2)c2ccccc2n1`: the IC50 in series [1] was 940 nM. As for `CC(C)c1ccccc1-c1nc(NCc2ccc(-c3cccnc3)cc2)c2ccsc2n1`, inhibition in series [1] was half-maximal at 280 nM (IC50). Still for that read-out and setting: next, `Fc1ccc(CNc2nc(-c3ccccc3C(F)(F)F)nc3ccccc23)cc1`: 3400 nM; `Cc1cnc(-c2ccccc2C(C)C)nc1NCc1ccc(-c2ccnc(C(F)(F)F)c2)cc1`: 320 nM. The same measure, in the same setting: as for `CC(C)c1ccccc1-c1ncc(N)c(NCc2ccc(-c3cccnc3)cc2)n1`, the figure is 310 nM. Still for that read-out and setting: as for `Cc1cnc(-c2ccccc2CO)nc1NCc1ccc(-c2cccnc2)cc1`, the figure is 10500 nM; as for `CSc1cnc(-c2ccccc2C(C)C)nc1NCc1ccc(-c2cccnc2)cc1`, 110 nM; as for `Cc1cnc(-c2ccccc2C(C)C)nc1NCC1CCN(C2COC2)CC1`, 13600 nM. Turning to `Cc1cnc(-c2ccccc2C(C)O)nc1NCc1ccc(-c2cccnc2)cc1` (stereo not given), in series [1], the half-inhibitory concentration (IC50) turned out to be 2000 nM.

In series [1], `CC(C)c1ccccc1-c1nc2c(c(NCc3ccc(-c4cccnc4)cc3)n1)CCNC2` returned an IC50 of 860 nM. Same read-out and setting: as for `Cc1ccc(CNc2nc(-c3ccccc3C(F)(F)F)nc3ccccc23)s1`, the figure is 5100 nM; as for `CC(C)c1ccccc1-c1nc(NCc2ccc(-c3cccnc3)cc2)c2ccccc2n1`, 180 nM. The same measure, in the same setting: as for `Clc1ccccc1-c1nc(NCc2ccc(-c3cccnc3)cc2)c2ccccc2n1`, the figure is 2100 nM.

`CC(C)c1ccccc1-c1nccc(NCc2ccc(-c3cccnc3)cc2)n1` gave an IC50 in series [1] of 150 nM. The molecule `CC(C)c1ccccc1-c1nc(NCc2ccc(-c3cccnc3)cc2)c2nc[nH]c2n1` gave an IC50 in series [1] of 120 nM.

As to `FC(F)(F)c1ccccc1-c1nc(NCc2ccccc2)c2ccccc2n1`, the IC50 in series [1] was found to be 3100 nM. On the same count and under the same terms, as for `FC(F)(F)c1ccccc1-c1nc(NCc2ccc(-c3ccc(Cl)c(Cl)c3)cc2)c2ccccc2n1`, the figure is 2200 nM; as for `Cc1cnc(-c2ccccc2C(C)C)nc1NCC1CCN(c2cccnc2)C1` (stereo not given), 800 nM. The same measure, in the same setting: next, `Cc1cnc(-c2ccccc2C(C)C)nc1NCc1ccc(-c2ccc(F)nc2)cc1`: 80 nM; `FC(F)(F)c1ccccc1-c1nc(NCC#Cc2cccnc2)c2ccccc2n1`: 8900 nM.

Molecule `FC(F)(F)c1ccccc1-c1nc(NCc2ccc(Cl)c(Cl)c2)c2ccccc2n1` gave an IC50 in series [1] of 10400 nM. As to `Cc1cnc(-c2ccccc2C(C)C)nc1NCC1CCN(c2cnccn2)CC1`, half-maximal inhibition in series [1] (IC50) was put at 140 nM. Still for that read-out and setting: as for `FC(F)(F)c1ccccc1-c1nc(NCc2ccc(C3CCCCC3)cc2)c2ccccc2n1`, the figure is 9800 nM. Take `FC(F)(F)c1ccccc1-c1nc(NCc2ccc(N3CCOCC3)cc2)c2ccccc2n1`: in series [1], the IC50 was found to be 10400 nM. Still for that read-out and setting: as for `FC(F)(F)c1ccccc1-c1nc(NCc2ccc(-c3ccccc3)cc2)c2ccccc2n1`, the figure is 3700 nM. Still for that read-out and setting: as for `Cc1cnc(-c2ccccc2C(C)C)nc1NCc1cccs1`, the figure is 270 nM; as for `CCc1ccccc1-c1nc(NCc2ccc(-c3cccnc3)cc2)c2ccccc2n1`, 780 nM.

Take `[2H]C([2H])([2H])C([2H])(c1ccccc1-c1ncc(C)c(NCc2ccc(-n3ccnn3)cc2)n1)C([2H])([2H])[2H]`: in the series on Liver microsome, the t1/2 was 9.5 min. Regarding `[2H]C([2H])(Nc1nc(-c2ccccc2C([2H])(C([2H])([2H])[2H])C([2H])([2H])[2H])ncc1C)c1ccc(-n2ccnn2)cc1`, the t1/2 in the series with Liver microsome turned out to be 13 min. In the case of `FC(F)(F)c1ccccc1-c1nc(NCc2ccc(-c3ccncc3)cc2)c2ccccc2n1`, the IC50 in series [1] was found to be 1900 nM. In other words, the single-digit micromolar range. Still for that read-out and setting: as for `Cc1cnc(-c2ccccc2C(C)C)nc1NCc1ccc(-c2nnn[nH]2)cc1`, the figure is 5900 nM; as for `FC(F)(F)c1ccc(CNc2nc(-c3ccccc3C(F)(F)F)nc3ccccc23)cc1`, 8900 nM; as for `FC(F)c1ccccc1-c1nc(NCc2ccc(-c3cccnc3)cc2)c2ccccc2n1`, 1400 nM. Regarding `FC(F)(F)c1ccccc1-c1nc(NCc2ccc(-c3cncnc3)cc2)c2ccccc2n1`, in series [1], the IC50 was 3000 nM. Same read-out and setting: next, `FC(F)(F)c1ccccc1-c1nc(NCc2ccc(-c3ccc(Cl)cc3)cc2)c2ccccc2n1`: 3600 nM. As for `CC(C)c1ccccc1-c1ncc(N(C)C)c(NCc2ccc(-c3cccnc3)cc2)n1`, the IC50 in series [1] stood at 190 nM. Same read-out and setting: as for `Cc1nc(-c2ccccc2C(C)C)nc(NCc2ccc(-c3cccnc3)cc2)c1C`, the figure is 120 nM. As to `[2H]C([2H])(Nc1nc(-c2ccccc2C(C)C)ncc1C)c1ccc(-n2ccnn2)cc1`, in the series with Liver microsome, the t1/2 was 12 min. Still for that read-out and setting: as for `[2H]C([2H])([2H])C(c1ccccc1-c1ncc(C)c(NCc2ccc(-n3ccnn3)cc2)n1)C([2H])([2H])[2H]`, the figure is 7.9 min.

Turning to `FC(F)(F)c1ccccc1-c1nc(NCc2ccc(-c3cccc(Cl)c3)cc2)c2ccccc2n1`, in series [1], the IC50 amounted to 2700 nM. As for `FC(F)(F)c1ccccc1-c1nc(NCc2ccc(-c3cccnc3)cc2)c2ccccc2n1`, in series [1], it took 1100 nM to reach half-maximal inhibition (IC50). This IC50 is about 2.5-fold lower than that of the molecule before. Same read-out and setting: next, `Cc1cnc(-c2ccccc2C(C)C)nc1NCc1cccnc1`: 1300 nM; `Cc1ccc(N2CCC(CNc3nc(-c4ccccc4C(C)C)ncc3C)CC2)cn1`: 90 nM; `O=[N+]([O-])c1ccccc1-c1nc(NCc2ccc(-c3cccnc3)cc2)c2ccccc2n1`: 7800 nM. Still for that read-out and setting: next, `Cc1cnc(-c2ccccc2C(C)C)nc1NCC1CN(c2cccnc2)C1`: 21700 nM; `Cc1ccccc1-c1nc(NCc2ccc(-c3cccnc3)cc2)c2ccccc2n1`: 1100 nM; `CC(C)c1ccccc1-c1nc(NCc2ccc(-c3cccnc3)cc2)c2sccc2n1`: 110 nM. Still for that read-out and setting: next, `FC(F)(F)c1ccccc1-c1nc(NCc2ccc(Cl)cc2)c2ccccc2n1`: 4800 nM; `COc1ccc(CNc2nc(-c3ccccc3C(F)(F)F)nc3ccccc23)cc1`: 6200 nM; `Cc1cccc(C(CO)Nc2nc(-c3ccccc3C(C)C)ncc2C)c1` (stereo not given): 21000 nM.

Regarding `Fc1ccccc1-c1nc(NCc2ccc(-c3cccnc3)cc2)c2ccccc2n1`, in series [1], the IC50 is 6500 nM. Compared with the last molecule, the IC50 is about 3.2-fold lower.

Turning to `CC(C)c1ccccc1-c1ncc(F)c(NCc2ccc(-c3cccnc3)cc2)n1`, half-maximal inhibition in series [1] (IC50) required 110 nM.
